Consider 6 molecules from ChEMBL document CHEMBL4325852, “Design, synthesis, and discovery of ocotillol-type amide derivatives as orally available modulators of P-glycoprotein-mediated multidrug resistance” (Eur J Med Chem, 2019).

The source made the active and inactive calls. The calls are words filed in the database; no cut-off is given here.

Usually TGI stands for the reduction of tumour growth relative to the control group.

Data set [1] has as its target T1, ATP-dependent translocase ABCB1 (Homo sapiens, UniProt P08183). Briefly: Reversal of P-gp-mediated multidrug resistance in human KBV cells assessed as potentiation of paclitaxel-induced cell cycle arrest by measuring accumulation at S phase at 5 uM after 24 hrs by propidium iodide staining based flow cytometry (reference value: 12.54 +/- 4.01%). The procedure, abridged: (§1)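 KBV cells (grown in DMEM with 10% fetal calf serum and penicillin/streptomycin, with 10 nM paclitaxel added to maintain resistance) seeded at 3×10^5 per well and cultured 24 h. Test compound added, with or without paclitaxel 0.1 μM, for 24 h. Cells fixed in 70% ethanol overnight at –20 °C, stained 30 min with PI plus RNase A, and analysed by flow cytometry; mean ± SD, n = 3.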
Background: Flow cytometry measures light scatter and fluorescence of single cells or particles in a stream.

The target of data set [2] is T1, ATP-dependent translocase ABCB1. Briefly: Inhibition of P-gp-mediated Rh-123 efflux in human KBV cells assessed as Rh-123 accumulation preincubated for 2 hrs followed by Rh-123 addition measured after 30 mins by flow cytometry. It counts as cell-based. Particulars: 0.5 h. The procedure, abridged: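 KBV cells treated with or without compound for 2 h at the indicated concentrations, then loaded with 10 μM Rhodamine123 for 30 min. Cells harvested, washed three times in PBS and analysed by flow cytometry.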

The target of data set [3] is P-gp (ABCB1) ATPase (Homo sapiens, UniProt P08183). Briefly: Stimulation of P-gp ATPase activity (unknown origin) at 0.5 mM preincubated for 5 mins followed by Mg-ATP addition measured after 40 mins by ATP-Glo luminescence assay relative to control. Particulars: read-out: FC.
Chain of P-gp (ABCB1) ATPase (P08183 whole entry): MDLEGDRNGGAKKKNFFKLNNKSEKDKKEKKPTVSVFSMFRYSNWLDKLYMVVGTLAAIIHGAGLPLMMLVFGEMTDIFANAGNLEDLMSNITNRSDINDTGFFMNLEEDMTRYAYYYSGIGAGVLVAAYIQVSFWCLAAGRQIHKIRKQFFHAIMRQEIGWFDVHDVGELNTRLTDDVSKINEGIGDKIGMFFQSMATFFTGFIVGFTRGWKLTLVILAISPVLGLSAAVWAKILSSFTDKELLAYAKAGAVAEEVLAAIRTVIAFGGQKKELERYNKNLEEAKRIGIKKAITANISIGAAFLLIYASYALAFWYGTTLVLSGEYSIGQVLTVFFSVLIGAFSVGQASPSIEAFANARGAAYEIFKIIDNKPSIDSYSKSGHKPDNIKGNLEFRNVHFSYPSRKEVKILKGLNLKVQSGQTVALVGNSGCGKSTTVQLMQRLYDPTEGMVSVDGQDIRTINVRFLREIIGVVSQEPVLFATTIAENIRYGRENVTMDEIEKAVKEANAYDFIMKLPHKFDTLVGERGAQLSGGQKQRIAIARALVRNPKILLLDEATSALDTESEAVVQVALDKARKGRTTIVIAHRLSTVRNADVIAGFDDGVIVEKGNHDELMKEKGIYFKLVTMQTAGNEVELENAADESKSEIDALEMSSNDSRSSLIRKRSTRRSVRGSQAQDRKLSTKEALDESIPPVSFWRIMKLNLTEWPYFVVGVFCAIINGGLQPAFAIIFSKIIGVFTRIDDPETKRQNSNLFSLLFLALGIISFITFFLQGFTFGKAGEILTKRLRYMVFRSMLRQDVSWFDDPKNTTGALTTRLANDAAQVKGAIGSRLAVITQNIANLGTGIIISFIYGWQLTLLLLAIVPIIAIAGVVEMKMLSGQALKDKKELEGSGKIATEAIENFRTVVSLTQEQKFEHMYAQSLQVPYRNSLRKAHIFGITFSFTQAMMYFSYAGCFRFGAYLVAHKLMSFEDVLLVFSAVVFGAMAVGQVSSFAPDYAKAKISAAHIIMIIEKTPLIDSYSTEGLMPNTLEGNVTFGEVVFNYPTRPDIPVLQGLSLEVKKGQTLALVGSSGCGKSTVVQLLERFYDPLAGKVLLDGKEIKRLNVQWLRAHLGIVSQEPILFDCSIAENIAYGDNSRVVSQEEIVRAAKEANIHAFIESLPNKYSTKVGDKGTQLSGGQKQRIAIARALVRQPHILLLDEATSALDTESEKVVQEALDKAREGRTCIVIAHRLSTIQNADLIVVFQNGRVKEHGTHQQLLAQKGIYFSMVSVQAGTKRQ
The target in data set [4] is T1, ATP-dependent translocase ABCB1. Put plainly: Reversal of P-gp-mediated multidrug resistance in human KBV cells assessed as potentiation of paclitaxel-induced cell cycle arrest by measuring accumulation at G2/M phase at 5 uM after 24 hrs by propidium iodide staining based flow cytometry (reference value: 16.35 +/- 2.02%). The procedure, abridged: as §1
Data set [5] in a line: Toxicity in Balb/c nude mouse xenografted with human KBV cells assessed as body weight at 10 mg/kg, po via gavage for 2 weeks (reference value: 19.84 to 20.62 g). It counts as organism-based. As to conditions: in vivo, 336 h. Background: In xenograft studies the graft and the host belong to different species.
A short description of data set [6]: Cell cycle arrest in human KBV cells assessed as accumulation at S phase at 10 uM after 24 hrs by propidium iodide staining based flow cytometry (reference value: 10.03 +/- 0.75%). It counts as ADME. A digest of the protocol:
as §1

The target of data set [7] is T1, ATP-dependent translocase ABCB1. Briefly: Reversal of P-gp-mediated multidrug resistance in human KBV cells assessed as potentiation of paclitaxel-induced cytotoxicity by measuring decrease in paclitaxel IC50 at 10 uM after 72 hrs by MTT assay relative to paclitaxel alone. Format: cell-based. (Formazan colour is commonly taken as a measure of viable cells.)
Data set [8] in a line: Cell cycle arrest in human KBV cells assessed as accumulation at G2/M phase at 10 uM after 24 hrs by propidium iodide staining based flow cytometry (reference value: 19.62 +/- 1.54%). Format: ADME. The procedure, abridged: as §1
Data set [9] in a line: Cell cycle arrest in human KBV cells assessed as accumulation at sub-G1 phase at 10 uM after 24 hrs by propidium iodide staining based flow cytometry (reference value: 2.21 +/- 1.02%). Format: ADME. A digest of the protocol: as §1
Data set [10] can be described thus: Toxicity in Balb/c nude mouse xenografted with human KBV cells assessed as body weight at 10 mg/kg, po via gavage for 2 weeks cotreated with 30 mg/kg, ip paclitaxel (reference value: 19.84 to 20.62 g). Format: organism-based. Particulars: in vivo, 336 h.
Data set [11] deals with T1, ATP-dependent translocase ABCB1. Briefly: Reversal of P-gp-mediated multidrug resistance in human KBV cells assessed as potentiation of paclitaxel-induced cell cycle arrest by measuring accumulation at G0/G1 phase at 5 uM after 24 hrs by propidium iodide staining based flow cytometry (reference value: 71.11 +/- 2%). The procedure, abridged:
as §1

The nature of data set [12]: Cytotoxicity against human KBV cells xenografted in Balb/c nude mouse assessed as tumor growth inhibition at 10 mg/kg, po via gavage for 2 weeks relative to control. It counts as organism-based. As to conditions: in vivo, 336 h.
The species entered for data set [13] is Homo sapiens. Briefly: Downregulation of P-gp protein expression in human KBV cells by western blot analysis. It counts as functional, cell-based.
The target in data set [14] is T1, ATP-dependent translocase ABCB1. Put plainly: Reversal of P-gp-mediated multidrug resistance in human KBV cells assessed as potentiation of paclitaxel-induced cytotoxicity by measuring cell survival at 5 uM after 72 hrs by MTT assay (reference value: 104 +/- 8%). It counts as cell-based.
The target is the same in data set [15]. Put plainly: Reversal of P-gp-mediated multidrug resistance in human KBV cells assessed as potentiation of paclitaxel-induced cytotoxicity by measuring cell survival at 10 uM after 72 hrs by MTT assay (reference value: 104 +/- 8%). Format: cell-based.
Data set [16] in a line: Cell cycle arrest in human KBV cells assessed as accumulation at G0/G1 phase at 10 uM after 24 hrs by propidium iodide staining based flow cytometry (reference value: 70.35 +/- 0.79%). It counts as ADME. The procedure, abridged: as §1
Data set [17] addresses T1, ATP-dependent translocase ABCB1. Briefly: Stimulation of P-gp ATPase activity (unknown origin) assessed as increase in ATP consumption preincubated for 5 mins followed by Mg-ATP addition measured after 40 mins by ATP-Glo luminescence assay relative to control.
Data set [18] shares this target. Briefly: Reversal of P-gp-mediated multidrug resistance in human KBV cells assessed as potentiation of paclitaxel-induced cytotoxicity by measuring decrease in paclitaxel IC50 at 5 uM after 72 hrs by MTT assay relative to paclitaxel alone. Format: cell-based.
Data set [19] can be described thus: Cytotoxicity against human KBV cells assessed as cell survival at 10 uM after 72 hrs by MTT assay relative to control. It counts as cell-based. As to conditions: read-out: Survival. A digest of the protocol:
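KBV (Pgp-overexpressing MDR line) grown in DMEM/10% FCS, kept in 10 nM paclitaxel; seeded, compound (DMSO stock) added next day, 72 h; MTT 2 h, formazan in DMSO, A570 gives survival vs DMSO solvent control; n = 1-3 independent experiments, mean ± SD.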

Data set [20] has as its target T1, ATP-dependent translocase ABCB1. Briefly: Reversal of P-gp-mediated multidrug resistance in human KBV cells assessed as potentiation of paclitaxel-induced cell cycle arrest by measuring accumulation at sub-G1 phase at 5 uM after 24 hrs by propidium iodide staining based flow cytometry (reference value: 2.29 +/- 0.39%). The procedure, abridged: as §1
A short description of data set [21]: Potentiation of paclitaxel-induced antitumor activity against human KBV cells xenografted in Balb/c nude mouse assessed as tumor growth inhibition at 10 mg/kg, po via gavage for 2 weeks cotreated with 30 mg/kg, ip paclitaxel (reference value: 17.9%). Format: functional.

T1 sequence (P08183 whole entry): as above

For `CC(C)(C)OC(=O)NCCCCCC(=O)N[C@H]1CC[C@]2(C)[C@H]3C[C@@H](O)[C@@H]4[C@@H]([C@]5(C)CC[C@H](C(C)(C)O)O5)CC[C@@]4(C)[C@]3(C)CC[C@H]2C1(C)C`, the Activity in [1] is on record as 16.05%; in data set [4], 39.43%; in data set [5] it was 21.85 g; in data set [6], 9.22%; in [8], 17.49%; in data set [9], 2.35%. The Activity in data set [10] is 15.98 g; in [11], 44.52%; in data set [16], 73.29%; in data set [17], “Dose-dependent effect”; in [20] it was 43.12%. For the same molecule, the “inhibition (INH)” value in [2] was “Dose-dependent effect”. The fold induction at 40 min, 500 µM in [3] was determined as 6.03. For the same molecule, the “fold change (FC)” value in [7] was found to be 47.85; in data set [18], 27.97. In addition, the figures for the inhibition of tumour growth (TGI) in [12] and in data set [21] were 10.45% and 53.73%, respectively. In data set [13], the outcome was inactive. Also, the Survival in data set [14] is listed as 46%; in [15], 34%. In data set [19], the viability at 72 h, 10 µM stood at 128%.

In the case of `CC(C)(O)[C@H]1CC[C@@](C)([C@H]2CC[C@]3(C)[C@@H]2[C@H](O)C[C@@H]2[C@@]4(C)CC[C@H](N)C(C)(C)[C@@H]4CC[C@]23C)O1`, the “fold change (FC)” value amounted to 28.11 in data set [7] and 10 in data set [18]. Further, the Survival amounted to 72% in [14] and 43% in data set [15]. Further, the viability at 72 h, 10 µM in data set [19] was 125%.

Consider `COc1ccc(CCN(C)CCCC(C#N)(c2ccc(OC)c(OC)c2)C(C)C)cc1OC` (stereo not given), for which the Activity is given as 9.99% in data set [6], 21.92% in data set [8], 2.25% in data set [9] and 68.09% in data set [16]. Besides, the Survival in [15] was 43%.

`CC(C)(O)[C@H]1CC[C@@](C)([C@H]2CC[C@]3(C)[C@@H]2[C@H](O)C[C@@H]2[C@@]4(C)CC[C@H](NC(=O)c5ccccc5O)C(C)(C)[C@@H]4CC[C@]23C)O1`: the Survival is listed as 51% in data set [14] and 40% in [15]. Moreover, in [19], the viability at 72 h, 10 µM turned out to be 100%.

In the case of `CC(C)(O)[C@@H]1CC[C@@](C)([C@H]2CC[C@]3(C)[C@@H]2[C@H](O)C[C@@H]2[C@@]4(C)CC[C@H](NC(=O)CCCCCCCN)C(C)(C)[C@@H]4CC[C@]23C)O1`, the figures for the Survival in data set [14] and in data set [15] were 118% and 76%, respectively. In [19], the viability at 72 h, 10 µM is 118%.

Turning to `CC(C)(C)OC(=O)NCC(=O)N[C@H]1CC[C@]2(C)[C@H]3C[C@@H](O)[C@@H]4[C@@H]([C@]5(C)CC[C@H](C(C)(C)O)O5)CC[C@@]4(C)[C@]3(C)CC[C@H]2C1(C)C`, the Survival was 48% in data set [14] and 42% in data set [15]. In addition, in data set [19], the viability at 72 h, 10 µM worked out at 95%.
